This is an account of results in ChEMBL document CHEMBL1134301, “[1,2,4]Triazino[4,3-a]benzimidazole acetic acid derivatives: a new class of selective aldose reductase inhibitors” (J Med Chem, 2001).

Each structure is given as a SMILES string.

The target in assay [1] is Aldo-keto reductase family 1 member B1 (Rattus norvegicus, UniProt P07943). As to the kind of experiment: Inhibitory concentration to aldose reductase (ALR-2) obtained from rat lens.
Assay [2] is filed under the species Rattus norvegicus. Briefly: Effect of the treatment on day 21 with ophthalmic solution (3%) on development of nuclear cataract in severely galactosemic rats. Type of assay: functional. The method in brief: (§1)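 Sprague Dawley albino rats (45-55 g), 15 per group of equal average body weight, fed 50% D-galactose diet with ad libitum food and water. Eyedrops given four times daily in the precorneal region, starting 1 day before the switch to galactose chow. Vehicle controls were run on galactose and on normal diet. Lenses were checked by slit-lamp after 1% atropine mydriasis, and animals with nuclear cataract (central white opacity) were counted.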

The species named for assay [3] is Rattus norvegicus. Briefly: Effect of the treatment on day 19 with ophthalmic solution (3%)on development of nuclear cataract in severely galactosemic rats. It is filed as functional. The gist of the method: as §1
Assay [4] is filed under the species Rattus norvegicus. As to the kind of experiment: Effect of the treatment on day 18 with ophthalmic solution (3%)on development of nuclear cataract in severely galactosemic rats. It is filed as functional. The method in brief:
as §1

For assay [5], the species on record is Rattus norvegicus. Briefly: Effect of the treatment on day 15 with ophthalmic solution (3%)on development of nuclear cataract in severely galactosemic rats. Type of assay: functional. The method in brief: as §1
The species named for assay [6] is Rattus norvegicus. As to the kind of experiment: Effect of the treatment on day 11 with ophthalmic solution (3%)on development of nuclear cataract in severely galactosemic rats. Type of assay: functional. The method in brief:
as §1

Assay [7] is filed under the species Rattus norvegicus. As to the kind of experiment: Effect of the treatment on day 14 with ophthalmic solution (3%)on development of nuclear cataract in severely galactosemic rats. Type of assay: functional. The gist of the method:
as §1

Assay [8] is filed under the species Rattus norvegicus. Briefly: Effect of the treatment on day 17 with ophthalmic solution (3%)on development of nuclear cataract in severely galactosemic rats. Type of assay: functional. The method in brief:
as §1

For assay [9], the species on record is Rattus norvegicus. As to the kind of experiment: Effect of the treatment on day 13 with ophthalmic solution (3%)on development of nuclear cataract in severely galactosemic rats. Type of assay: functional. The gist of the method: as §1
Assay [10] is filed under the species Rattus norvegicus. As to the kind of experiment: Effect of the treatment on day 12 with ophthalmic solution (3%)on development of nuclear cataract in severely galactosemic rats. Type of assay: functional. The gist of the method: as §1
For assay [11], the species on record is Rattus norvegicus. As to the kind of experiment: Effect of the treatment on day 16 with ophthalmic solution (3%)on development of nuclear cataract in severely galactosemic rats. Type of assay: functional. The method in brief:
as §1

The species named for assay [12] is Rattus norvegicus. As to the kind of experiment: Effect of the treatment on day 20 with ophthalmic solution (3%)on development of nuclear cataract in severely galactosemic rats. Type of assay: functional. The gist of the method: as §1
The species named for assay [13] is Rattus norvegicus. As to the kind of experiment: Effect of the treatment on day 16 with ophthalmic solution (1%)on development of nuclear cataract in severely galactosemic rats. Type of assay: functional. The method in brief:
as §1

Assay [14] is filed under the species Rattus norvegicus. Briefly: Effect of the treatment on day 13 with ophthalmic solution (1%)on development of nuclear cataract in severely galactosemic rats. It is filed as functional. The method in brief: as §1
The species entered for assay [15] is Rattus norvegicus. Briefly: Effect of the treatment on day 17 with ophthalmic solution (1%)on development of nuclear cataract in severely galactosemic rats. Type of assay: functional. The method in brief:
as §1

For assay [16], the species on record is Rattus norvegicus. As to the kind of experiment: Effect of the treatment on day 11 with ophthalmic solution (1%)on development of nuclear cataract in severely galactosemic rats. Type of assay: functional. The method in brief:
as §1

Assay [17] is filed under the species Rattus norvegicus. As to the kind of experiment: Effect of the treatment on day 14 with ophthalmic solution (1%)on development of nuclear cataract in severely galactosemic rats. Type of assay: functional. The gist of the method:
as §1

The species named for assay [18] is Rattus norvegicus. As to the kind of experiment: Effect of the treatment on day 21 with ophthalmic solution (1%) on development of nuclear cataract in severely galactosemic rats. It is filed as functional. The gist of the method:
as §1

The species named for assay [19] is Rattus norvegicus. As to the kind of experiment: Effect of the treatment on day 15 with ophthalmic solution (1%)on development of nuclear cataract in severely galactosemic rats. It is filed as functional. The method in brief: as §1
The species named for assay [20] is Rattus norvegicus. Briefly: Effect of the treatment on day 20 with ophthalmic solution (1%)on development of nuclear cataract in severely galactosemic rats. Type of assay: functional. The gist of the method: as §1
For assay [21], the species on record is Rattus norvegicus. Briefly: Effect of the treatment on day 18 with ophthalmic solution (1%)on development of nuclear cataract in severely galactosemic rats. It is filed as functional. The method in brief:
as §1

Assay [22] is filed under the species Rattus norvegicus. Briefly: Effect of the treatment on day 12 with ophthalmic solution (1%)on development of nuclear cataract in severely galactosemic rats. Type of assay: functional. The method in brief: as §1
The species entered for assay [23] is Rattus norvegicus. As to the kind of experiment: Effect of the treatment on day 19 with ophthalmic solution (1%)on development of nuclear cataract in severely galactosemic rats. It is filed as functional. The method in brief:
as §1

Consider `O=C(O)Cn1nc2n(Cc3ccc(F)c(F)c3)c3ccccc3n2c(=O)c1=O`, for which, in assay [1], the IC50 (usually the concentration needed to halve the response being measured) is 4.42 µM.
Same read-out and setting: the figure for `O=C(O)CN/N=c1\n(Cc2ccc(Cl)cc2)c2ccccc2n1C(=O)C(=O)O` is 10 µM; for `COc1ccc(Cn2/c(=N\NCC(=O)O)n(C(=O)C(=O)O)c3ccccc32)cc1` it is 44.5 µM; for `O=C(O)CN/N=c1\n(Cc2ccc(Br)cc2F)c2ccccc2n1C(=O)C(=O)O` it is 12.5 µM.
`Cn1/c(=N\NCC(=O)O)n(C(=O)C(=O)O)c2ccccc21` came in with a half-maximal inhibitory concentration (IC50) in assay [1] of 109 µM. This IC50 is about 8.7-fold higher than that of the compound before.
The compound `O=C(O)CN/N=c1\n(Cc2ccccc2)c2ccccc2n1C(=O)C(=O)O` yielded an IC50 in assay [1] of 4.5 µM.
Same read-out and setting: under `O=C(O)Cn1nc2n(Cc3ccc(F)cc3)c3ccccc3n2c(=O)c1=O` stands 4.58 µM; under `CCCn1c2ccccc2n2c(=O)c(=O)n(CC(=O)O)nc12`, 37.2 µM; under `O=C(O)Cn1nc2n(Cc3ccc(Br)cc3F)c3ccccc3n2c(=O)c1=O`, 4.47 µM.
Same read-out and setting: the figure for `O=C(O)CN/N=c1\n(Cc2ccc(C(F)(F)F)cc2)c2ccccc2n1C(=O)C(=O)O` is 2.63 µM.
`Cc1ccc(Cn2c3ccccc3n3c(=O)c(=O)n(CC(=O)O)nc23)cc1`: the IC50 in [1] stood at 13.3 µM.
Still for that read-out and setting: the figure for `O=C(O)Cc1nnc2nc3ccccc3n2c1O` is 35.9 µM; for `O=C(O)Cn1nc2n(Cc3ccc(C(F)(F)F)cc3)c3ccccc3n2c(=O)c1=O` it is 23.9 µM.
Take `CC(C)OC(=O)Cn1nc2n(Cc3ccccc3)c3ccccc3n2c(=O)c1=O`: the Nuclear cataract in the assay filed under Rattus norvegicus [2] came to 40%; in the assay listed under Rattus norvegicus [3] it was 40%; in the assay filed under Rattus norvegicus [4] it was 40%; in the assay listed under Rattus norvegicus [5], 10%; in the assay filed under Rattus norvegicus [6] it was 0%; in the assay filed under Rattus norvegicus [7], 10%. Moreover, the Nuclear cataract in the assay listed under Rattus norvegicus [8] was 10%; in the assay listed under Rattus norvegicus [9], 10%; in the assay listed under Rattus norvegicus [10], 10%; in the assay filed under Rattus norvegicus [11], 10%; in the assay filed under Rattus norvegicus [12] it was 40%.
In assay [1], `Cn1c2ccccc2n2c(=O)c(CC(=O)O)nnc12` registered an IC50 of 17 µM.
In assay [1], `O=C(O)Cn1nc2n(Cc3ccc(Cl)cc3)c3ccccc3n2c(=O)c1=O` came in with an IC50 of 4.15 µM. This IC50 lies about 4.1-fold lower than the previous one.
On the same count and under the same terms, under `O=C(O)CN/N=c1\n(Cc2ccc(F)c(F)c2)c2ccccc2n1C(=O)C(=O)O` stands 9.72 µM; under `COc1ccc(Cn2c3ccccc3n3c(=O)c(=O)n(CC(=O)O)nc23)cc1`, 42.6 µM.
Same read-out and setting: the figure for `O=C(O)CN/N=c1\n(CC(=O)O)c2ccccc2n1C(=O)C(=O)O` is 236 µM.
As for `O=C(O)Cn1nc2n(Cc3ccccc3)c3ccccc3n2c(=O)c1=O`, the Nuclear cataract was found to be 50% in the assay listed under Rattus norvegicus [2]; 40% in the assay filed under Rattus norvegicus [3]; 40% in the assay listed under Rattus norvegicus [4]; 10% in the assay listed under Rattus norvegicus [5]; 0% in the assay listed under Rattus norvegicus [6]; 10% in the assay listed under Rattus norvegicus [7]. Further, the Nuclear cataract was 10% in the assay filed under Rattus norvegicus [8]; 0% in the assay filed under Rattus norvegicus [9]; 0% in the assay listed under Rattus norvegicus [10]; 10% in the assay listed under Rattus norvegicus [11]; 50% in the assay filed under Rattus norvegicus [12]. Further, in assay [1], it took 0.36 µM to reach half-maximal inhibition (IC50).
In [1], `O=C(O)CN/N=c1\n(Cc2ccc(F)cc2)c2ccccc2n1C(=O)C(=O)O` yielded an IC50 of 14.8 µM.
In assay [1], `Cn1c2ccccc2n2c(=O)c(=O)n(CC(=O)O)nc12` showed an IC50 of 24.8 µM.
The same measure, in the same setting: the figure for `O=C(O)Cn1nc2n(CC(=O)O)c3ccccc3n2c(=O)c1=O` is 13.5 µM.
Same read-out and setting: the figure for `O=C(O)Cc1nnc2n(Cc3ccccc3)c3ccccc3n2c1=O` is 5.44 µM; for `Cc1ccc(Cn2/c(=N\NCC(=O)O)n(C(=O)C(=O)O)c3ccccc32)cc1` it is 45.9 µM.
Still for that read-out and setting: the figure for `CCCn1/c(=N\NCC(=O)O)n(C(=O)C(=O)O)c2ccccc21` is 46.5 µM.
In the case of `COc1ccc2c(C(=S)N(C)CC(=O)O)cccc2c1C(F)(F)F` [TOLRESTAT], the Nuclear cataract in the assay listed under Rattus norvegicus [2] came to 0%; in the assay filed under Rattus norvegicus [13] it was 32%; in the assay filed under Rattus norvegicus [14], 0%; in the assay filed under Rattus norvegicus [3], 0%; in the assay listed under Rattus norvegicus [4] it was 0%; in the assay listed under Rattus norvegicus [5], 0%. Moreover, the Nuclear cataract in the assay filed under Rattus norvegicus [15] came out at 32%; in the assay filed under Rattus norvegicus [6], 0%; in the assay listed under Rattus norvegicus [16] it was 0%; in the assay listed under Rattus norvegicus [17], 23%; in the assay listed under Rattus norvegicus [7], 0%; in the assay listed under Rattus norvegicus [8], 0%. Further, the Nuclear cataract in the assay listed under Rattus norvegicus [18] is on record as 47%; in the assay filed under Rattus norvegicus [9], 0%; in the assay filed under Rattus norvegicus [19], 32%; in the assay listed under Rattus norvegicus [20] it was 47%; in the assay listed under Rattus norvegicus [21], 43%; in the assay listed under Rattus norvegicus [10] it was 0%. Also, the Nuclear cataract came out at 0% in the assay listed under Rattus norvegicus [11], 0% in the assay listed under Rattus norvegicus [12], 0% in the assay filed under Rattus norvegicus [22] and 43% in the assay filed under Rattus norvegicus [23]. Moreover, in assay [1], the IC50 came out at 0.05 µM.
